Assay outcomes: PubChem, several laboratories
Shown are actives, neighbours in structure and some others; about 2% of the full set was active somewhere.
PvdQ acylase = P. aeruginosa PvdQ acylase inhibitors, primary screen, biochemical, fluorescence, plate reader and imaging, single point | PvdQ acylase [Pseudomonas aeruginosa LESB58] | purified PvdQ acylase | inhibition, % at 10 µM | 340,000 compounds, 0.063% hits; in the data active = inhibition above about 30%, passing the limit was not always enough
VIM-2 inh = VIM-2 metallo-beta-lactamase inhibitors, primary screen, biochemical, epi-absorbance readout, Pseudomonas aeruginosa enzyme; purified VIM-2, nitrocefin hydrolysis, epi-absorbance fluorescence; inhibition, % at 5.6 µM; 290,000 compounds, 0.89% hits; AID 1527, 2009;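 active = inhibition above the mean of all tested compounds plus 3 SD, cutoff set per screening run, cut at about 7.5% in these data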;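 also: red hydrolysis product quenches plate fluorescence so inhibitors raise well fluorescence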
PLC-beta3 inh = human PLC-beta3 inhibitors, primary screen, biochemical, fluorescence | 370,000 compounds, 0.18% hits | 1-phosphatidylinositol 4,5-bisphosphate phosphodiesterase beta-3 (Homo sapiens), Q01970 | inhibition, % at 12.2 µM | Purified PLC-beta3, fluorogenic substrate; in the data active = inhibition above about 11%
PLCg1 inh = PLC-gamma1 enzyme inhibitors, primary screen, biochemical, fluorescence, purified enzyme. 370,000 compounds, 0.84% hits. 1-phosphatidylinositol 4,5-bisphosphate phosphodiesterase gamma-1 (Homo sapiens), P19174. fluorogenic substrate. inhibition, % at 12.2 µM. AID 720700, 2013; in the data active = inhibition above about 9.5%
IMP-1 inh = IMP-1 metallo-beta-lactamase inhibitors, primary screen, biochemical, epi-absorbance readout, Pseudomonas aeruginosa enzyme; metallo-beta-lactamase IMP-1 (Pseudomonas aeruginosa); purified IMP-1, nitrocefin hydrolysis, epi-absorbance fluorescence; inhibition, % at 5.6 µM; 290,000 compounds, 0.45% hits; AID 1556, 2009;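 active = inhibition above the mean plus 3 SD of all compounds in the same screening run, cut at about 4.5% in these data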
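System: Purified IMP-1 | Read-out basis: Percent enzyme inhibition | Controls: IMP-1 with DMSO as 0%, enzyme-free DMSO as 100% | Replicates: One well per compound | Doses: 5.6 µM nominal single concentration | Detection: Epi-absorbance fluorescence, 480 nm excitation, 530 nm emission | Incubation: 25 °C, 15 min preincubation, 25 min reaction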
VIM-2 inh confirm = P. aeruginosa VIM-2 enzyme inhibition – biochemical, epi-absorbance, HTS, confirmation; 200 compounds, 73% hits; AID 1860, 2009; shares compounds with IMP-1 inh; inhibition, % at 5.6 µM; purified VIM-2 enzyme, nitrocefin absorbance; in the data active = inhibition above about 8%
TEM-1 inh 2 = Serine beta-lactamase TEM-1 inhibition, biochemical epi-absorbance counter-screen for IMP-1/VIM-2 inhibitor program. inhibition, % at 5.6 µM. TEM-1 beta-lactamase, nitrocefin absorbance inhibition. 200 compounds, 50% hits. AID 2184, 2009. shares compounds with IMP-1 inh; in the data active = inhibition above about 0.66%
IMP-1 inh conf = IMP-1 metallo-beta-lactamase inhibitors, confirmation, biochemical, epi-absorbance, hits shared with VIM-2 screen; shares compounds with IMP-1 inh; purified IMP-1 enzyme, absorbance substrate hydrolysis; inhibition, % at 5.6 µM; 200 compounds, 60% hits; in the data active = inhibition above about 4.9%
Hits are given with their value; i = inactive; nt = not tested or not shown; + = active, no number.

SMILES	PvdQ acylase	VIM-2 inh	PLC-beta3 inh	PLCg1 inh	IMP-1 inh	VIM-2 inh confirm	TEM-1 inh 2	IMP-1 inh conf
O=C1c2cccc3cccc(c23)C(=O)N1CC1CCN(CC(O)COc2ccc3ccccc3c2)CC1 (stereo unspecified)	i	nt	i	i	nt	nt	nt	nt
Cc1cc(C)n2nc3nc4c(cc3c2n1)CCCC4	i	10.6	i	i	5.0	14.9	i	i
N#CC(C#N)=C1C=C2C=C(N3CCCCCC3)CCC2CC1 (stereo unspecified)	i	38	i	i	38	64	92	58
COc1ccc(Cl)cc1Nc1nnc(-c2ccncc2)s1	i	8.7	i	i	18.8	i	i	12.2
COc1cccc(C2Nc3ccc4ccccc4c3C3=C2C(=O)CC(C)(C)C3)c1OCC(=O)O (stereo unspecified)	i	9.5	i	i	11	8.1	i	i
Cc1ccc(-n2nc3c(=O)n(CCCC(=O)NCc4ccccc4F)nc(C)c3c2C)cc1	i	i	i	i	i	nt	nt	nt
Cc1cc(NCCCN2CCOCC2)n2ncc(-c3ccc(Cl)cc3)c2n1	i	i	i	i	i	nt	nt	nt
O=C(Nc1ccc(F)cc1)OCc1cn(Cc2ccccc2C(F)(F)F)nn1	nt	nt	i	i	nt	nt	nt	nt
COCCNc1nc(N)c([N+](=O)[O-])c(NCc2ccccc2)n1	i	i	i	i	i	nt	nt	nt
O=C1C2C(c3ccccc3)C=CC(c3ccccc3)C2C(=O)N1c1ccccn1 (stereo unspecified)	i	26.1	i	i	74.8	11.6	i	36.6
Nc1c(-c2ccccc2)c(CSc2nc3ccccc3[nH]2)nn1-c1cccc(Cl)c1	i	i	i	i	i	nt	nt	nt
COc1cccc(NC(=O)Nc2nc3ncccn3c2-c2ccc(C)cc2)c1	nt	nt	i	i	nt	nt	nt	nt
CCCCN1CC[C@H](C)Oc2cc(Br)ccc2S1(=O)=O	nt	nt	i	i	nt	nt	nt	nt
CC(C)(C)c1ccc(S(=O)(=O)N2CCCC(C(=O)NCc3cccs3)C2)cc1 (stereo unspecified)	nt	nt	i	i	nt	nt	nt	nt
O=P(O)(O)c1cc(-c2ccccc2)oc1-c1ccccc1	i	30.4	i	i	22.4	39.6	i	22.6
Cc1cc2nc3c(=O)[nH]c(=O)[nH]c3nc2c([N+](=O)[O-])c1N	i	12	i	i	12	11	20	i
CCCCOCCCNC(=O)C[C@@H]1C(=O)N(CCc2ccc(Cl)cc2)C2=CCCC[C@]21C(=O)OCC	nt	nt	i	i	nt	nt	nt	nt
CCN1CCN(C2=CC3=CC(=C(C#N)C#N)CCC3CC2)CC1 (stereo unspecified)	i	55	nt	nt	72	62	67	58
Cc1ccc(OCC(=O)NNC(=O)c2ccc(NC(=O)C3CC3)cc2)c(C)c1	i	i	i	i	i	nt	nt	nt
O=c1c2[nH]c3ccccc3c2ncn1CCN1CCCCC1	i	i	i	i	i	nt	nt	nt
COc1cc(-n2c(C)nc3cc(C(=O)N4CCCCC4)ccc32)cc(OC)c1OC	nt	nt	i	i	nt	nt	nt	nt
COc1cc(OC)c(-c2c3cc(O)c(=O)cc-3oc3cc(O)c(O)cc23)cc1OC	i	16	i	i	7.0	49	75	46
CCOC(=O)/C(=C\C=C1/Sc2ccccc2N1CC)C(C)=O	i	8.5	i	i	7.8	i	0.7	i
CN(C)c1ccc(/C=C(\C#N)C(=O)c2ccccc2)cc1	i	i	i	i	6.2	12.6	12.8	10.9
